Experimental data published in PMC9948165 (ACS Omega, 2023).

Assays:
Assay type in all cases: cell-based, human
HCT116 cells [1] = experiment: MTT cytotoxicity assay, HCT116; conditions: for IC50: read-out: IC50 HCT116 cells, 72 h
Summary of the method: (§1)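 Cells seeded at 5 × 10^3 per well in 96-well plates and left overnight: A549 and HCT116 in RPMI-1640, LO2 in DMEM. Medium replaced with test compound at 100, 50, 25, 12.5, 6.25, 3.125 or 1.5625 μM for 72 h; medium-only control. MTT (5 mg/mL) added for 4 h, formazan dissolved in DMSO, OD read at 490 nm; IC50 derived.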

A549 cells = experiment: MTT cytotoxicity assay, A549; conditions: read-out: IC50 A549 cells, 72 h
Summary of the method: as §1

LO2 cells = experiment: MTT cytotoxicity assay, LO2 normal hepatocytes; conditions: read-out: IC50 LO2 cells, 72 h, normal hepatocyte cell line
Summary of the method: as §1

HCT116 cells [2] = experiment: Cell cycle analysis by flow cytometry; conditions: HCT116, 10 μM, 24 h
Summary of the method: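 HCT116 cells in log phase were seeded at 1 × 10^6 per well in six-well plates and grown 24 h at 37 °C. They were PBS-washed, given fresh medium with 10 μM test compound for 24 h, trypsinised and washed in cold PBS. Cells were fixed in 70% ethanol at −20 °C for 48 h, treated with RNase A at 37 °C for 30 min, then PI for 30 min at RT in the dark. Flow cytometry DNA content was model-fitted into cell-cycle phases.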

Row | SMILES | IC50 (HCT116 cells [1]) [µM] | IC50 (A549 cells) [µM] | IC50 (LO2 cells) [µM] | cell cycle blocking effect (HCT116 cells [2]) | cytotoxicity against HCT116 cells (HCT116 cells [1]; at 25 μM, 72 h) [%]
1 | c1cnc2c([O][Ga]([O]c3cccc4cccnc34)[O]c3cccc4cccnc34)cccc2c1 [CP-1, [Ga(HQL)3]] | 1.2 ± 0.2 | 3.8 ± 1.1 | 8 ± 1 |  | 
2 | N.N.[Cl][Pt][Cl] [cisplatin, reference compound] | 5.7 | 7.5 ± 0.7 | 0.7 | mainly blocked the cell cycle in the S phase | 
3 | Cc1ccc2cccc([O][Ga]([O]c3cccc4ccc(C)nc34)[O]c3cccc4ccc(C)nc34)c2n1 [CP-2, [Ga(MQL)3]] | 4.7 ± 0.7 | 6.1 ± 0.8 | 3.3 ± 0.5 |  | 
4 | Clc1ccc([O][Ga]([O]c2ccc(Cl)c3cccnc23)[O]c2ccc(Cl)c3cccnc23)c2ncccc12 [CP-3, [Ga(ClQL)3]] | 2 ± 0.3 | 8.7 ± 0.8 | 23.3 ± 5.3 |  | 91.98
5 | O=C1[O][Pt]2([NH][C@@H]3CCCC[C@H]3[NH]2)[O]C1=O [oxaliplatin, reference compound] | 8.3 ± 0.4 | 3.2 ± 0.2 | 2.3 ± 0.3 | blocked it in the G1/S/G2 phase with comparable effects | 
